ChEMBL document CHEMBL2417436, “Synthesis and biological effects of novel 2-amino-3-(4-chlorobenzoyl)-4-substituted thiophenes as allosteric enhancers of the A1 adenosine receptor” (Eur J Med Chem, 2013)

Columns and labels:
[1] = target: T1, Adenosine receptor A1 (Homo sapiens) (UniProt P30542); assay: Allosteric enhancement of human adenosine A1 receptor expressed in CHO cells assessed as increase of CCPA Ki at 10 uM after 90 mins by [3H]DPCPX radioligand binding assay; format: cell-based
T1 sequence (whole entry): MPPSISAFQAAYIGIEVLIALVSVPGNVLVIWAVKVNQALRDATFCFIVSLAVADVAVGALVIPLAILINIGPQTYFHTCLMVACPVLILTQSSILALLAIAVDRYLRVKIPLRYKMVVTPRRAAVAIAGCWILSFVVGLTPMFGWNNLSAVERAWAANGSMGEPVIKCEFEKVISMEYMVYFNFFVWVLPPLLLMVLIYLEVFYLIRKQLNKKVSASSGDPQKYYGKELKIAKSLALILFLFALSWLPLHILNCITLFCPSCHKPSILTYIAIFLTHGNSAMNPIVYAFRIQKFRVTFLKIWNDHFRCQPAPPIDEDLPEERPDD
Outline: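 hA1CHO membranes (50 mM Tris-HCl, pH 7.4, adenosine deaminase-treated). [3H]DPCPX 1 nM competed by CCPA (0.01 nM–1 μM) with or without test compound at 10 μM. Triplicate, 90 min at 25 °C. Nonspecific binding taken with 1 μM DPCPX. Filtration, then scintillation counting. Ki by Cheng–Prusoff. Shift = Ki(CCPA)/Ki(CCPA+enhancer). Mean ± SEM, n=3.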

[2] = target: T1, Adenosine receptor A1 (Homo sapiens); assay: Allosteric enhancement of human adenosine A1 receptor expressed in CHO cells assessed as increase of [3H]CCPA Bmax at 10 uM after 90 mins; format: cell-based
Outline: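 Saturation of [3H]CCPA (0.05–20 nM) on hA1CHO membranes in 50 mM Tris-HCl, pH 7.4, with or without compound at final 10 μM. Triplicate, 25 °C, 90 min. Nonspecific binding defined with 1 μM R-PIA. Filter-bound radioactivity counted. KD and Bmax fitted by weighted nonlinear least squares; Bmax shift versus control. Mean ± SEM, n=3.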

[3] = target: Adenosine receptor A2a (Homo sapiens) (UniProt P29274); assay: Displacement of [3H]ZM 241385 from human adenosine A2A receptor expressed in CHO cells at 10 uM after 60 mins by scintillation counting; format: cell-based
Chain of Adenosine receptor A2a (Homo sapiens) (P29274 whole entry): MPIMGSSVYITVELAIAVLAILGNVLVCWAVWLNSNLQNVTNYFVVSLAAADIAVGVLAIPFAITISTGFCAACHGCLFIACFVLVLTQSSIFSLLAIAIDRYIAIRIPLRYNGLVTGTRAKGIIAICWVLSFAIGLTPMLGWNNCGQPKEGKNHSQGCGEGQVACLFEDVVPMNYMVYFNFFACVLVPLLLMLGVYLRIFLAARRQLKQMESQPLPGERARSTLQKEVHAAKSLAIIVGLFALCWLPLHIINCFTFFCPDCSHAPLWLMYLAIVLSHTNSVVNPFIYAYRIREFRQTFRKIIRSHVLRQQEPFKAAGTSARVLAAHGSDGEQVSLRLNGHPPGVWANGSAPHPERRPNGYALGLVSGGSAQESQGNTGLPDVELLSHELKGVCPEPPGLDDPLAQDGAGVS
Outline: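 hA2ACHO membranes in 50 mM Tris HCl, 10 mM MgCl2, pH 7.4, 4 °C for 60 min. [3H]ZM 241385 given as 1 nM in methods and 2 nM in table footnote. Compound at 10 μM from 100-fold DMSO stock, 1% DMSO final. Nonspecific binding with 1 μM ZM 241385. Filtration and scintillation counting. Percent inhibition of control specific binding, ±SEM, n=3.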

[4] = target: T1, Adenosine receptor A1 (Homo sapiens); assay: Allosteric enhancement of human adenosine A1 receptor expressed in CHO cells assessed as inhibition of CCPA-induced cAMP production at 100 nM after 10 mins; format: functional, cell-based
Outline: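 Intact hA1CHO cells (10⁶/mL) in phosphate buffer with adenosine deaminase 1.0 IU/mL and Ro 20-1724 0.5 mM, preincubated 10 min at 37 °C. Compound 100 nM plus CCPA 1 pM added for 10 min, then forskolin 1 μM for 5 min. Stopped with cold 6% TCA, ether-extracted. cAMP measured by [3H]-cAMP competition with adrenal binding protein (4 °C, 150 min). pmol/10⁶ cells, mean ± SEM of three.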

[5] = target: T1, Adenosine receptor A1 (Homo sapiens); assay: Allosteric enhancement of human adenosine A1 receptor expressed in CHO cells assessed as inhibition of forskolin-induced cAMP production at 10 uM after 10 mins; format: functional, cell-based
Outline: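 Whole hA1CHO cells (10⁶/mL) preincubated 10 min at 37 °C in phosphate buffer with adenosine deaminase (1.0 IU/mL) and Ro 20-1724 (0.5 mM). Compound alone at 10 μM for a further 10 min; forskolin 1 μM for 5 min. TCA stop, ether extraction, cAMP by [3H]-cAMP protein-binding competition assay. Expressed as pmol/10⁶ cells; mean ± SEM, three experiments.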

[6] = target: T1, Adenosine receptor A1 (Homo sapiens); assay: Displacement of [3H]DPCPX from human adenosine A1 receptor expressed in CHO cells at 10 uM after 120 mins by scintillation counting
[7] = target: T2, Adenosine receptor A3 (Homo sapiens) (UniProt P0DMS8); assay: Displacement of [3H]MRE-3008-F20 from human adenosine A3 receptor expressed in CHO cells at 10 uM after 120 mins by scintillation counting
T2 sequence (whole entry): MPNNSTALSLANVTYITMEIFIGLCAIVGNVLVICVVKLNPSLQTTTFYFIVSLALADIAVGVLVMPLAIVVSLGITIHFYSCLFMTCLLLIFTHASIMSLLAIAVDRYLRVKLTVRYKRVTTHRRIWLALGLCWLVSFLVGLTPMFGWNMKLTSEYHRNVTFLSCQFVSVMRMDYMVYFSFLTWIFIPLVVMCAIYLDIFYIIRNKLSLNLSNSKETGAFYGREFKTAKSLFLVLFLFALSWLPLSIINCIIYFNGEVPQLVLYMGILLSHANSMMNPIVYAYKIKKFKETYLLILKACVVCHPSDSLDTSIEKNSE

fold change (FC) [1] | fold change (FC) [2] | inhibition [3] | inhibition [4] | inhibition [5] | inhibition [6] | inhibition [7] | SMILES
1.3 | 1.3 | 1% | 13% | 10% | 5% | 10% | CN(Cc1c(-c2ccccc2)sc(N)c1C(=O)c1ccc(Cl)cc1)C(C)(C)C
1 | 1 | 1% | 12% | 5% | 0% | 2% | CCN(CC)Cc1csc(N)c1C(=O)c1ccc(Cl)cc1
2.2 | 2.4 | 1% | 16% | 18% | 1% | 9% | CN(Cc1csc(N)c1C(=O)c1ccc(Cl)cc1)c1ccccc1
1.4 | 1.3 | 1% | 16% | 11% | 5% | 11% | Cc1ccc(OCc2csc(N)c2C(=O)c2ccc(Cl)cc2)cc1
2.2 | 2.5 | 0% | 21% | 22% | 8% | 12% | CN(Cc1csc(N)c1C(=O)c1ccc(Cl)cc1)c1ccc(Cl)cc1
1.1 | 1.1 | 3% | 11% | 4% | 1% | 6% | CN(Cc1ccccc1)Cc1c(-c2ccccc2)sc(N)c1C(=O)c1ccc(Cl)cc1
2 | 2.2 | 1% | 21% | 18% | 1% | 5% | Nc1scc(CSc2ccccc2)c1C(=O)c1ccc(Cl)cc1
2.4 | 2.8 | 5% | 27% | 25% | 1% | 9% | CCN(CC)Cc1c(-c2ccccc2)sc(N)c1C(=O)c1ccc(Cl)cc1
1.2 | 1.2 | 1% | 15% | 10% | 1% | 8% | Nc1scc(COc2ccc(F)cc2)c1C(=O)c1ccc(Cl)cc1
1.9 | 2.3 | 0% | 18% | 19% | 0% | 11% | CCN(Cc1csc(N)c1C(=O)c1ccc(Cl)cc1)c1ccccc1
2.8 | 3.2 | 0% | 31% | 29% | 3% | 4% | CN(Cc1csc(N)c1C(=O)c1ccc(Cl)cc1)c1ccc(C(F)(F)F)cc1
1.2 | 1.3 | 0% | 11% | 9% | 1% | 2% | Nc1scc(COc2ccccc2)c1C(=O)c1ccc(Cl)cc1
4 | 4.4 | 1% | 40% | 42% | 1% | 7% | CN(Cc1ccccc1)Cc1csc(N)c1C(=O)c1ccc(Cl)cc1

Continued, compound first:

SMILES | fold change (FC) [1] | fold change (FC) [2] | inhibition [3] | inhibition [4] | inhibition [5] | inhibition [6] | inhibition [7]
CCCN(CCC)Cc1csc(N)c1C(=O)c1ccc(Cl)cc1 | 1.1 | 1.2 | 0% | 10% | 9% | 4% | 5%
CC(C)(C)c1ccc2c(c1)OC1(CCN(Cc3csc(N)c3C(=O)c3ccc(Cl)cc3)CC1)O2 | 6 | 6.3 | 0% | 55% | 51% | 1% | 12%
Cc1ccc2c(c1)OC1(CCN(Cc3csc(N)c3C(=O)c3ccc(Cl)cc3)CC1)O2 | 4.2 | 5.1 | 3% | 45% | 48% | 0% | 6%
Nc1scc(CN2CCC3(CC2)Oc2ccccc2O3)c1C(=O)c1ccc(Cl)cc1 | 4.7 | 5.1 | 1% | 43% | 45% | 1% | 5%
COc1ccc2c(c1)cc1n2CCN(Cc2csc(N)c2C(=O)c2ccc(Cl)cc2)C1 | 3.7 | 4.8 | 0% | 41% | 43% | 1% | 6%
Nc1scc(CN2CCN3c4ccc(Cl)cc4CC3C2)c1C(=O)c1ccc(Cl)cc1 (stereo unspecified) | 1.1 | 1.2 | 4% | 11% | 7% | 1% | 1%
C=CCN(CC=C)Cc1c(-c2ccccc2)sc(N)c1C(=O)c1ccc(Cl)cc1 | 3.9 | 4.2 | 1% | 34% | 36% | 3% | 5%
Nc1scc(CN2CCn3c(cc4cc(Cl)ccc43)C2)c1C(=O)c1ccc(Cl)cc1 | 6.9 | 7.4 | 0% | 60% | 64% | 4% | 4%
Nc1scc(CN2CCN3c4ccccc4CC3C2)c1C(=O)c1ccc(Cl)cc1 (stereo unspecified) | 7.6 | 8.1 | 3% | 72% | 71% | 0% | 5%
Nc1scc(CN2CCC3(CC2)Oc2cccc(F)c2O3)c1C(=O)c1ccc(Cl)cc1 | 6.3 | 6.5 | 1% | 52% | 56% | 1% | 7%
Cn1c2c(c3cc(Cl)ccc31)CN(Cc1csc(N)c1C(=O)c1ccc(Cl)cc1)CC2 | 2.6 | 2.8 | 0% | 28% | 24% | 1% | 1%
Cc1ccc2c(c1)CC1CN(Cc3csc(N)c3C(=O)c3ccc(Cl)cc3)CCN21 (stereo unspecified) | 1 | 1 | 0% | 13% | 3% | 6% | 7%
Cc1sc(N)c(C(=O)c2cccc(C(F)(F)F)c2)c1C | 1.6 | 1.3 | 0% | 20% | 18% | 0% | 
